According to ChEMBL document CHEMBL1134050, “Phenyl benzenesulfonamides are novel and selective 5-HT6 antagonists: identification of N-(2,5-dibromo-3-fluorophenyl)-4-methoxy-3-piperazin-1-ylbenzenesulfonamide (SB-357134)” (Bioorg Med Chem Lett, 2001):
Each block holds one compound with its values, some of them ahead of it.

What was measured:
[1] = molecular target: 5-hydroxytryptamine receptor 6 (Homo sapiens, UniProt P50406); assay: Binding affinity against human 5-hydroxytryptamine 6 receptor
Rattus norvegicus = species on record: Rattus norvegicus; assay: Blood: Brain distribution ratio is determined in rat; assay type: ADME, organism-based
Procedure, shortened: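 Rats received iv infusion for 8 h, and the brain:blood ratio was taken at steady state.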

[2] = Plasma Clearance measured at steady-state following iv infusion at 0.6 mg/kg/h in rats; assay type: ADME, organism-based; design: route intravenous; conditions: rat, 0.6 mg/kg/h infusion
[3] = molecular target: 5-hydroxytryptamine receptor 1B (Homo sapiens, UniProt P28222); assay: Compound was evaluated for binding affinity against human cloned 5-hydroxytryptamine 1B receptor in CHO cells using [3H]5-HT as the radioligand; assay type: cell-based
Procedure, shortened: (§1)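 Radioligand binding to human cloned receptors: 5-HT1A in HEK 293 cells with [3H]-8-OH-DPAT; 5-HT1B and 5-HT1E in CHO cells with [3H]-5-HT; 5-HT2B in HEK 293 cells with [3H]-5-HT; D2 and D3 in CHO cells with [125I]-iodosulpride. Values are the mean of at least two determinations, each within 0.2 log unit of the mean.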

[4] = molecular target: 5-hydroxytryptamine receptor 1D (Homo sapiens, UniProt P28221); assay: Compound was evaluated for binding affinity against human cloned 5-hydroxytryptamine 1D receptor in CHO cells using [3H]5-HT as the radioligand; assay type: cell-based
[5] = molecular target: 5-hydroxytryptamine receptor 1E (Homo sapiens, UniProt P28566); assay: Compound was evaluated for binding affinity against human cloned 5-hydroxytryptamine 1E receptor in CHO cells using [3H]5-HT as the radioligand; assay type: cell-based; procedure, shortened: as §1
[6] = molecular target: 5-hydroxytryptamine receptor 2A (Homo sapiens, UniProt P28223); assay: Compound was evaluated for binding affinity against human cloned 5-hydroxytryptamine 2A receptor in HEK 293 cells using [3H]ketanserin as the radioligand; assay type: cell-based, HEK293
[7] = molecular target: T1, 5-hydroxytryptamine receptor 1F (Homo sapiens, UniProt P30939); assay: Compound was evaluated for binding affinity against human cloned 5-hydroxytryptamine 1F receptor in CHO cells using [3H]-5-HT as the radioligand; assay type: cell-based
T1 sequence (P30939 whole entry): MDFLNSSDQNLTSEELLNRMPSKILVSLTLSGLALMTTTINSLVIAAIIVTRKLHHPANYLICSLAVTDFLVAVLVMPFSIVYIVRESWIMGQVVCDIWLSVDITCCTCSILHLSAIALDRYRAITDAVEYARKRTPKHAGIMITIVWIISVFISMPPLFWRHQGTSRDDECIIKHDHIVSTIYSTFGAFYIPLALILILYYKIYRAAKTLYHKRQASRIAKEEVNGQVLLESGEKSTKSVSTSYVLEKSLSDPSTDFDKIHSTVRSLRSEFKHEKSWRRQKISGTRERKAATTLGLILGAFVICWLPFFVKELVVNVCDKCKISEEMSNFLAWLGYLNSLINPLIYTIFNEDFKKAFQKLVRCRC

[8] = molecular target: T2, 5-hydroxytryptamine receptor 2C (Homo sapiens, UniProt P28335); assay: Compound was evaluated for binding affinity against human cloned 5-hydroxytryptamine 2C receptor in HEK 293 cells using [3H]mesulergine as the radioligand; assay type: cell-based, HEK293
T2 sequence (P28335 whole entry): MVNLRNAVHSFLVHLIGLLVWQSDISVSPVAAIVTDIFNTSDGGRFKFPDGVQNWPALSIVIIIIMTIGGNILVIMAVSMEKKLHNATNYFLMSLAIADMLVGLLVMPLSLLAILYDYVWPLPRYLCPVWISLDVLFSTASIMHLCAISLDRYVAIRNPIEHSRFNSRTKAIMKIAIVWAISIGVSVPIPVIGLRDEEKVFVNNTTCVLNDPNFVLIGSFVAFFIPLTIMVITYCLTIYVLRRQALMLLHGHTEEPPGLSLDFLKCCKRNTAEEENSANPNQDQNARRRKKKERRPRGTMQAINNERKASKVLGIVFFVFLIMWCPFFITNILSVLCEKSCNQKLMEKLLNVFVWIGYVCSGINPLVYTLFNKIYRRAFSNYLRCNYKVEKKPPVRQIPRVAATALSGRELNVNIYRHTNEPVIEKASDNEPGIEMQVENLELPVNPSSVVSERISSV

[9] = molecular target: 5-hydroxytryptamine receptor 2B (Homo sapiens, UniProt P41595); assay: Compound was evaluated for binding affinity against human cloned 5-HT2B receptor in HEK 293 cells using [3H]5-HT as the radioligand; assay type: cell-based, HEK293; procedure, shortened: as §1
[10] = molecular target: 5-hydroxytryptamine receptor 4 (Homo sapiens, UniProt Q13639); assay: Compound was evaluated for the binding affinity against human cloned 5-hydroxytryptamine 4 receptor in HeLa cells using [3H]-LSD as the radioligand; assay type: cell-based
[11] = molecular target: 5-hydroxytryptamine receptor 7 (Homo sapiens, UniProt P34969); assay: Compound was evaluated for binding affinity against human cloned 5-hydroxytryptamine 7 receptor in HEK 293 cells using [3H]5-CT as the radioligand (n=3); assay type: cell-based, HEK293
[12] = Bioavailability in rat (dose 3 mg/kg in 1% methylcellulose ); assay type: ADME, organism-based; conditions: in vivo
Procedure, shortened: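 Oral suspension dose of 3 mg/kg in 1% methylcellulose (v/v) aq to rats (n=3). Blood levels were measured by LC/MS/MS to derive AUC/dose and bioavailability.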

[13] = molecular target: T3, Alpha-1B adrenergic receptor (Homo sapiens, UniProt P35368); assay: Compound was evaluated for binding affinity against Alpha-1B adrenergic receptor
T3 sequence (P35368 whole entry): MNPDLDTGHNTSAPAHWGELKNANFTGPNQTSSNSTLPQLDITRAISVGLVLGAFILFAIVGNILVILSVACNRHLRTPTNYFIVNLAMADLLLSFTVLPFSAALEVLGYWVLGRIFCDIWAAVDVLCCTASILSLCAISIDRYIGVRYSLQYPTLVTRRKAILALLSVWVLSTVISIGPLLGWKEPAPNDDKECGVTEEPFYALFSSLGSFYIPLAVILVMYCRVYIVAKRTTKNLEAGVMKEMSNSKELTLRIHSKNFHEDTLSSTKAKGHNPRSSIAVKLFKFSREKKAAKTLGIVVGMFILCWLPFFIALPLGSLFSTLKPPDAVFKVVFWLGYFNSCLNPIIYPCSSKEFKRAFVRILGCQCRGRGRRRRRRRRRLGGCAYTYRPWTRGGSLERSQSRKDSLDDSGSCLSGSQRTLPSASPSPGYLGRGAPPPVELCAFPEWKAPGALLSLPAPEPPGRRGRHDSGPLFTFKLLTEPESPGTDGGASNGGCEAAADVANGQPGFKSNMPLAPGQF

D(3) dopamine receptor = D(3) dopamine receptor (Homo sapiens, UniProt P35462); assay: Compound was evaluated for binding affinity against Dopamine receptor D3 in CHO cells using [125I]iodosulpiride as the radioligand; assay type: cell-based; procedure, shortened: as §1
D(2) dopamine receptor = D(2) dopamine receptor (Homo sapiens, UniProt P14416); assay: Compound was evaluated for binding affinity against Dopamine receptor D2 in CHO cells using [125I]iodosulpiride as the radioligand; assay type: cell-based; procedure, shortened: as §1
[14] = molecular target: T4, 5-hydroxytryptamine receptor 1A (Homo sapiens, UniProt P08908); assay: Compound was evaluated for binding affinity against human cloned 5-hydroxytryptamine 1A receptor in HEK 293 cells using [3H]8-OH-DPAT as the radioligand; assay type: cell-based, HEK293; procedure, shortened: as §1
T4 sequence (P08908 whole entry): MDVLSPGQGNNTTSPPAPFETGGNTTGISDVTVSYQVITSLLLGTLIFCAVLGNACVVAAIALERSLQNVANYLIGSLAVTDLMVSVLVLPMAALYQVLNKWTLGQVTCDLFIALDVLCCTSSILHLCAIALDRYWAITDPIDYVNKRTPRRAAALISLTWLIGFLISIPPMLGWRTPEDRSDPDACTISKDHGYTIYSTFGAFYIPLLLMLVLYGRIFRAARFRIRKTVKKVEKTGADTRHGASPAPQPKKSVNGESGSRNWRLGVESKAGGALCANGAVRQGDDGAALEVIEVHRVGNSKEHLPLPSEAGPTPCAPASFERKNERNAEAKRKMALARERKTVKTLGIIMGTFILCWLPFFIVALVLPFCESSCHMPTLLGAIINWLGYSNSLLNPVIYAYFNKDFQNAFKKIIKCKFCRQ

[15] = Bioavailability in rat (dose 10 mg/kg in 10% Encapsin and 2% DMSO p.o.); conditions: in vivo, po

Chain of 5-hydroxytryptamine receptor 6 (P50406 whole entry): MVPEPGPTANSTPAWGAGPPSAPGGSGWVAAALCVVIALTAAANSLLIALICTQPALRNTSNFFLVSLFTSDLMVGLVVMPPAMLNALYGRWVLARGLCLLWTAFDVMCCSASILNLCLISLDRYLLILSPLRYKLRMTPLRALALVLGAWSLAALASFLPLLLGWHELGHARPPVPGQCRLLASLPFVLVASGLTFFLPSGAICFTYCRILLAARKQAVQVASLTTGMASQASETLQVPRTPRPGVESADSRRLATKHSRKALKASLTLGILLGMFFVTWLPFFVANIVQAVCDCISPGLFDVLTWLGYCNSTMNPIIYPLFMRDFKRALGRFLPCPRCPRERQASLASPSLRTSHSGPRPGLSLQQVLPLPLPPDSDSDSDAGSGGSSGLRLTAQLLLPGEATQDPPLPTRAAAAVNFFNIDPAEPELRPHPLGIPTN
Chain of 5-hydroxytryptamine receptor 1E (P28566 whole entry): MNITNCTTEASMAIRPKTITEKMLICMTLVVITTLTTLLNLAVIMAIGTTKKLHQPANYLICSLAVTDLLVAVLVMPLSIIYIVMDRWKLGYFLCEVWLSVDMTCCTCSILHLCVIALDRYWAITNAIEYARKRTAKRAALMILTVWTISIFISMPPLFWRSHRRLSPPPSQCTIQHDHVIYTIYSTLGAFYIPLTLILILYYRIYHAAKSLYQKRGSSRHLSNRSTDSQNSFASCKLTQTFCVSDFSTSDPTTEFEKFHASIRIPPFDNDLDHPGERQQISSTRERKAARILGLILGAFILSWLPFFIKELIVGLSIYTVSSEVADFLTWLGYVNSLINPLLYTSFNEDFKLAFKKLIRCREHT
Chain of 5-hydroxytryptamine receptor 2B (P41595 whole entry): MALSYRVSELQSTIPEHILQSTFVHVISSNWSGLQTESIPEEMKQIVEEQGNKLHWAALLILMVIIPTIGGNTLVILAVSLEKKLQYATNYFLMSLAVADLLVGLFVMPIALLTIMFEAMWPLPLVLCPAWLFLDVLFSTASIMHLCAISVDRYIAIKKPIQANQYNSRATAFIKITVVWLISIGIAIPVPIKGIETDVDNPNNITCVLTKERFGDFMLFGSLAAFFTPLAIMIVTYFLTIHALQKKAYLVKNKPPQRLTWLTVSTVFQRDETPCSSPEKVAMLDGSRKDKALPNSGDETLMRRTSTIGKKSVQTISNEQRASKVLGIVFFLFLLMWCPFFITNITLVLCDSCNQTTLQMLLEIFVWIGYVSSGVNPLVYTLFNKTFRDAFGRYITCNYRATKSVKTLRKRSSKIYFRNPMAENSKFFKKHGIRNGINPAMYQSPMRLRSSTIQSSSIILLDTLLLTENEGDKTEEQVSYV
Chain of D(2) dopamine receptor (P14416 whole entry): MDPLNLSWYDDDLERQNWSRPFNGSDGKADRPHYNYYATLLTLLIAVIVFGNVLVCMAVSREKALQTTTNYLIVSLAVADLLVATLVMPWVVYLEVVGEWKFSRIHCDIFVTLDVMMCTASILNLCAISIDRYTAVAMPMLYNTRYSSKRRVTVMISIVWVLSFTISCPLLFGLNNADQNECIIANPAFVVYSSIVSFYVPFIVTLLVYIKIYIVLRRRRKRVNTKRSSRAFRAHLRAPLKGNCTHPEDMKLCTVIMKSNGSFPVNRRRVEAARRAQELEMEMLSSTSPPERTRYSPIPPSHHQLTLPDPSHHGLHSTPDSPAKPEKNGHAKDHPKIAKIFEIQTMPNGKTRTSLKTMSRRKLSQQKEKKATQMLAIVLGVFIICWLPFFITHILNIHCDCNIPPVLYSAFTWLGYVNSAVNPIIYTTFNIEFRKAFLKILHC
Chain of 5-hydroxytryptamine receptor 4 (Q13639 whole entry): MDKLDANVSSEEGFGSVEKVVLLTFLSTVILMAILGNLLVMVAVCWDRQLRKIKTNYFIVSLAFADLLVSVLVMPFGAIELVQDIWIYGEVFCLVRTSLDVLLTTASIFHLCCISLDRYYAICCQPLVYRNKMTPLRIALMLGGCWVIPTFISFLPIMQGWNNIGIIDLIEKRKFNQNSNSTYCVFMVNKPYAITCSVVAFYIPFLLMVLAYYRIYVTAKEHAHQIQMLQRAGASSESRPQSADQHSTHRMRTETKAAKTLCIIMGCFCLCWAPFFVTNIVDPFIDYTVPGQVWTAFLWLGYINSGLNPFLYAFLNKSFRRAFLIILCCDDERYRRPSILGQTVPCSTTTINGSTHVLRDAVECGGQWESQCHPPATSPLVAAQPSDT
Chain of 5-hydroxytryptamine receptor 7 (P34969 whole entry): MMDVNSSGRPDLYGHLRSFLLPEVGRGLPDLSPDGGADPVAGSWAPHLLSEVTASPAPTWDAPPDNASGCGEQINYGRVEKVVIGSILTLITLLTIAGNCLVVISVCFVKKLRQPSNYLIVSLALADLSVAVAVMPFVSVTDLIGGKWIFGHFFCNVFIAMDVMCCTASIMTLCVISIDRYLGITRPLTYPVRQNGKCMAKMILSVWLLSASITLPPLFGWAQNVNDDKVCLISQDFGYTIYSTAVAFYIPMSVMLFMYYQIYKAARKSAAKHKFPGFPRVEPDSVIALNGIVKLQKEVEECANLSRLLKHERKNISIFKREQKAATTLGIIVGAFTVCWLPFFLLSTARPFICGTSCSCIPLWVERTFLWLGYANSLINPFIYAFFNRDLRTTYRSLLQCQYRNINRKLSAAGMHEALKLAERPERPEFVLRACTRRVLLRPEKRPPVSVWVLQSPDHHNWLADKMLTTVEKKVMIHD
Chain of D(3) dopamine receptor (P35462 whole entry): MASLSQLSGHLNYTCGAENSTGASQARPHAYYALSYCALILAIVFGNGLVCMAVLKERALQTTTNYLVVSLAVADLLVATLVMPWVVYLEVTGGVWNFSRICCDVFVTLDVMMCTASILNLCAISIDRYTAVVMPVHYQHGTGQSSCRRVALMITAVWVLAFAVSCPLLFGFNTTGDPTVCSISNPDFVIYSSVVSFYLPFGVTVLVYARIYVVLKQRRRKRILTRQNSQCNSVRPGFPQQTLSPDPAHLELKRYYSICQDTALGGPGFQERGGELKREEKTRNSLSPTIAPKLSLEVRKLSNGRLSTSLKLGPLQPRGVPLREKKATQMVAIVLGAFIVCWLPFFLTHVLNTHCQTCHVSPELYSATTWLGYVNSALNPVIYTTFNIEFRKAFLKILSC
Chain of 5-hydroxytryptamine receptor 1B (P28222 whole entry): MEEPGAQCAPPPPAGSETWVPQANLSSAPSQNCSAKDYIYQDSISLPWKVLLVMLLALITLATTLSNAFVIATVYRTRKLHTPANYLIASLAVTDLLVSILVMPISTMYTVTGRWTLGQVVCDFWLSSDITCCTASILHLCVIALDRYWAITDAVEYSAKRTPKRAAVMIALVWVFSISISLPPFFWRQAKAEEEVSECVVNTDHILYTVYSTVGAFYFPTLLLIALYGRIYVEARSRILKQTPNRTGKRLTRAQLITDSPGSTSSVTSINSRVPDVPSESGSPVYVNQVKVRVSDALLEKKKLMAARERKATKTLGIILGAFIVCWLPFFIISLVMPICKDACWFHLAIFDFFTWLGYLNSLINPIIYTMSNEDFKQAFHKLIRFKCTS
Chain of 5-hydroxytryptamine receptor 1D (P28221 whole entry): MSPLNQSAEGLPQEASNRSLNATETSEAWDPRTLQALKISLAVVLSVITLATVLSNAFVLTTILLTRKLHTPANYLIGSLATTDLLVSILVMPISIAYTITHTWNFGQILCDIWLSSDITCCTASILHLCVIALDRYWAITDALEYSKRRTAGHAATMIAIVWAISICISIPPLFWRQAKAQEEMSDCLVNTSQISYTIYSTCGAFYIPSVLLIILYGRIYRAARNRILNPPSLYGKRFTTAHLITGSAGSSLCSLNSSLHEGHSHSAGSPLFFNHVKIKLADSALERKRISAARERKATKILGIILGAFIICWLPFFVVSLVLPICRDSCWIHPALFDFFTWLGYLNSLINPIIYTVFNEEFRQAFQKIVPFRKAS
Chain of 5-hydroxytryptamine receptor 2A (P28223 whole entry): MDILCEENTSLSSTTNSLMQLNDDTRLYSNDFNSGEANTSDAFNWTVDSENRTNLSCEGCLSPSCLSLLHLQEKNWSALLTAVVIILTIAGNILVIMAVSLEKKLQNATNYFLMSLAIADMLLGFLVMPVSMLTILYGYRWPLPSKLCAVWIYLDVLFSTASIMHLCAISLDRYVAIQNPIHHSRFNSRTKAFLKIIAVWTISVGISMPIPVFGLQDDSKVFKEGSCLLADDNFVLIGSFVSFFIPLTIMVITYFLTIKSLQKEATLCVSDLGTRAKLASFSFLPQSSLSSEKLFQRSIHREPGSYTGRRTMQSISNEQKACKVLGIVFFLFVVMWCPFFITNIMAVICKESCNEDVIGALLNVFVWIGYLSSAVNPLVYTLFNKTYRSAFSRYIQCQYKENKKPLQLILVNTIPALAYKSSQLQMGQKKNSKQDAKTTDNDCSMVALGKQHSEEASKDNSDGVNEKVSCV

SMILES: COc1ccc(S(=O)(=O)Nc2cc(Br)cc(Br)c2)cc1N1CCNCC1
- Ki [1]: 0.501 nM

- Ki [1]: 3.98 nM
- Distribution ratio (Rattus norvegicus): 0.41
- clearance [2]: 73 mL/min/kg
SMILES: COc1ccc(S(=O)(=O)N2CCc3cc(C)c(C(F)(F)F)cc32)cc1N1CCNCC1

- Ki [1]: 20 nM
SMILES: COc1ccc(S(=O)(=O)Nc2cc([N+](=O)[O-])ccc2C)cc1N1CCNCC1

SMILES: COc1ccc(S(=O)(=O)Nc2cc(Cl)cc(Cl)c2Cl)cc1N1CCNCC1
- Ki [3]: > 10000 nM
- Ki [4]: > 3160 nM
- Ki [5]: > 10000 nM
- Ki [6]: > 10000 nM
- Ki [7]: > 10000 nM
- Ki [8]: 1000 nM
- Ki [9]: 2000 nM
- Ki [10]: > 10000 nM
- Ki [11]: 2 nM
- Ki [1]: 2 nM
- Distribution ratio (Rattus norvegicus): 0.02
- bioavailability [12]: > 80%
- clearance [2]: 2 mL/min/kg
- Ki [13]: > 3980 nM
- Ki (D(3) dopamine receptor): > 3980 nM
- Ki (D(2) dopamine receptor): > 10000 nM
- Ki [14]: 3980 nM

SMILES: COc1ccc(S(=O)(=O)Nc2cc(Cl)c(Cl)cc2Cl)cc1N1CCNCC1
- Ki [1]: 5.01 nM

SMILES: COc1ccc(S(=O)(=O)Nc2ccc(Cl)c(Cl)c2)cc1N1CCNCC1
- Ki [1]: 2.51 nM

- Ki [1]: 3.98 nM
SMILES: COc1ccc(C(F)(F)F)cc1NS(=O)(=O)c1ccc(OC)c(N2CCNCC2)c1

SMILES: COc1ccc(S(=O)(=O)Nc2cc(F)cc(F)c2Cl)cc1N1CCNCC1
- Ki [1]: 31.6 nM

SMILES: COc1ccc(S(=O)(=O)Nc2cc(Br)cc(F)c2Cl)cc1N1CCNCC1
- Ki [1]: 3.16 nM

SMILES: COc1ccc(S(=O)(=O)Nc2cc(Br)cc(Cl)c2Cl)cc1N1CCNCC1
- Ki [1]: 3.98 nM

SMILES: COc1ccc(S(=O)(=O)Nc2cccc(I)c2)cc1N1CCNCC1
- Ki [1]: 0.501 nM
- Distribution ratio (Rattus norvegicus): 0.13
- clearance [2]: 58 mL/min/kg

SMILES: COc1ccc(S(=O)(=O)Nc2ccccc2Br)cc1N1CCNCC1
- Ki [1]: 1.58 nM
- Distribution ratio (Rattus norvegicus): 0.24
- clearance [2]: 60 mL/min/kg

- Ki [1]: 0.794 nM
SMILES: COc1ccc(S(=O)(=O)N2CCCc3c(Cl)cc(Cl)cc32)cc1N1CCNCC1

SMILES: COc1ccc(S(=O)(=O)Nc2cc(Br)cc(Br)c2Br)cc1N1CCNCC1
- Ki [1]: 2.51 nM

- clearance [2]: 8 mL/min/kg
- bioavailability [15]: 82%
SMILES: COc1ccc(NS(=O)(=O)c2sc3ccc(Cl)cc3c2C)cc1N1CCNCC1

SMILES: COc1ccc(Cl)cc1NS(=O)(=O)c1ccc(OC)c(N2CCNCC2)c1
- Ki [1]: 1.26 nM

SMILES: COc1ccc(S(=O)(=O)Nc2cc(Br)cc(Cl)c2Br)cc1N1CCNCC1
- Ki [1]: 3.98 nM

- Ki [1]: 3.16 nM
SMILES: COc1ccc(S(=O)(=O)N2CCCc3cc(Br)ccc32)cc1N1CCNCC1

SMILES: COc1ccc(S(=O)(=O)Nc2cc(Br)cc(Br)c2Cl)cc1N1CCNCC1
- Ki [1]: 2.51 nM
